The nature of experiment [1]: Inhibition of pig pancreatic lipase type 2 using p-nitrophenyl butyrate as substrate preincubated with enzyme for 10 mins followed by susbtrate addition and measured after 30 mins by spectrophotometric analysis. Details: species or system Sus scrofa. Summed up:
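PL (300 U/mL stock, in 50 mM phosphate buffer pH 7.2) was preincubated with compound aliquots (MeOH or MeOH:DMSO 95:5 stocks) for 10 min at 37 °C. p-Nitrophenyl butyrate (3.2 mM stock) was then added and incubated 30 min at 37 °C with shaking, read at 405 nm. Five concentrations per compound, in triplicate. % inhibition was taken from absorbance vs no-compound control, and IC50 by regression.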

Experiment [2] is filed under the species Sus scrofa. The experiment can be described thus: Binding affinity to pig pancreatic lipase type 2 assessed as binding constant at 32 degC measured after 1 min by Stern-Volmer plot analysis. Summed up:
(§1)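 Intrinsic Trp fluorescence titration of PL, 1.1 μM in 0.1 M phosphate buffer with 0.1 M NaCl, pH 7.4, by successive 1 or 2 μL additions of compound. Run at 27, 32 and 37 °C, each in triplicate. Excitation 285 nm, slits 10 nm. Spectrum recorded 1 min after each addition. Intensity at the emission maximum was used for Stern–Volmer plots.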

The species named for experiment [3] is Sus scrofa. The experiment can be described thus: Binding affinity to pig pancreatic lipase type 2 assessed as bathochromic shift of maximum fluorescence intensity at 37 degC measured after 1 min by fluorescence spectral analysis. Summed up:
as §1

The species entered for experiment [4] is Sus scrofa. The experiment can be described thus: Binding affinity to pig pancreatic lipase type 2 assessed as decrease in fluorescence intensity at 37 degC measured after 1 min by fluorescence spectral analysis. Summed up: as §1
For experiment [5], the species on record is Sus scrofa. The experiment can be described thus: Binding affinity to pig pancreatic lipase type 2 assessed as Stern-Volmer quenching constant at 27 degC measured after 1 min by Stern-Volmer plot analysis. Summed up:
as §1

The species named for experiment [6] is Sus scrofa. The experiment can be described thus: Binding affinity to pig pancreatic lipase type 2 assessed as quenching rate constant at 27 degC measured after 1 min by Stern-Volmer plot analysis. Summed up:
as §1

Experiment [7] in a line: Competitive inhibition of pig pancreatic lipase type 2 using varying concentrations of p-nitrophenyl butyrate as substrate measured every 1 min for 30 mins by Lineweaver-Burk plot analysis. The arrangement: species or system Sus scrofa. Summed up: (§2)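 A405 was read every 1 min for 30 min. Mode of inhibition was from Lineweaver–Burk plots of 1/v0 vs 1/[S]. Ki and K'i were obtained from replots of slope and y-intercept versus inhibitor concentration.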

For experiment [8], the species on record is Sus scrofa. Briefly: Binding affinity to pig pancreatic lipase type 2 assessed as quenching rate constant at 37 degC measured after 1 min by Stern-Volmer plot analysis. Summed up:
as §1

For experiment [9], the species on record is Sus scrofa. Briefly: Binding affinity to pig pancreatic lipase type 2 assessed as binding constant at 27 degC measured after 1 min by Stern-Volmer plot analysis. Summed up:
as §1

For experiment [10], the species on record is Sus scrofa. The experiment can be described thus: Binding affinity to pig pancreatic lipase type 2 assessed as Stern-Volmer quenching constant at 37 degC measured after 1 min by Stern-Volmer plot analysis. Summed up: as §1
The species entered for experiment [11] is Sus scrofa. Briefly: Binding affinity to pig pancreatic lipase type 2 assessed as decrease in fluorescence intensity at 32 degC measured after 1 min by fluorescence spectral analysis. Summed up: as §1
The species named for experiment [12] is Sus scrofa. The experiment can be described thus: Binding affinity to pig pancreatic lipase type 2 assessed as decrease in fluorescence intensity at 27 degC measured after 1 min by fluorescence spectral analysis. Summed up: as §1
For experiment [13], the species on record is Sus scrofa. The experiment can be described thus: Binding affinity to pig pancreatic lipase type 2 assessed as bathochromic shift of maximum fluorescence intensity at 32 degC measured after 1 min by fluorescence spectral analysis. Summed up:
as §1

For experiment [14], the species on record is Sus scrofa. The experiment can be described thus: Binding affinity to pig pancreatic lipase type 2 assessed as bathochromic shift of maximum fluorescence intensity at 27 degC measured after 1 min by fluorescence spectral analysis. Summed up:
as §1

Experiment [15] is filed under the species Sus scrofa. The experiment can be described thus: Binding affinity to pig pancreatic lipase type 2 assessed as quenching rate constant at 32 degC measured after 1 min by Stern-Volmer plot analysis. Summed up:
as §1

The species named for experiment [16] is Sus scrofa. The experiment can be described thus: Binding affinity to pig pancreatic lipase type 2 assessed as binding constant at 37 degC measured after 1 min by Stern-Volmer plot analysis. Summed up:
as §1

The species entered for experiment [17] is Sus scrofa. Briefly: Binding affinity to pig pancreatic lipase type 2 assessed as Stern-Volmer quenching constant at 32 degC measured after 1 min by Stern-Volmer plot analysis. Summed up: as §1
Experiment [18] can be described thus: Non-competitive inhibition of pig pancreatic lipase type 2 using varying concentrations of p-nitrophenyl butyrate as substrate measured every 1 min for 30 mins by Lineweaver-Burk plot analysis. Details: species or system Sus scrofa. Summed up: as §2

Calls of active or inactive are those of the source. The rule behind the calls is not given here.

What is called IC50 is the point on the concentration scale where inhibition reaches its midpoint. What is called Ki is a measure of affinity in units of concentration, obtained from inhibition or displacement. A lower Ki goes with tighter binding.

Compound `CC(=O)Oc1ccc2c(=O)c(-c3ccc(OC(C)=O)c(OC(C)=O)c3)coc2c1` registered an IC50 in [1] of 122 µM.

The compound `CCCCCCCCCCC[C@@H](C[C@@H]1OC(=O)[C@H]1CCCCCC)OC(=O)[C@H](CC(C)C)NC=O` [ORLISTAT] came in with a half-inhibitory concentration (IC50) in experiment [1] of 0.6 µM. This IC50 is about 200-fold lower than that of the compound before.

As for `O=c1c(-c2ccc(O)cc2)coc2cc(O)cc(O)c12` [GENISTEIN], the Ka is 0.87 10^4L/mol in the experiment listed under Sus scrofa [2], 1.24 10^4L/mol in the experiment listed under Sus scrofa [9] and 0.44 10^4L/mol in the experiment filed under Sus scrofa [16]. Besides, the result in the experiment filed under Sus scrofa [3], in the experiment filed under Sus scrofa [4], in the experiment filed under Sus scrofa [11], in the experiment filed under Sus scrofa [12], in the experiment filed under Sus scrofa [13] and in the experiment listed under Sus scrofa [14] was Active. Moreover, the KSV is 1.88 10^4L/mol in the experiment filed under Sus scrofa [5], 1.07 10^4L/mol in the experiment listed under Sus scrofa [10] and 1.5 10^4L/mol in the experiment filed under Sus scrofa [17]. Further, the values for the Kq in the experiment filed under Sus scrofa [6], in the experiment filed under Sus scrofa [8] and in the experiment listed under Sus scrofa [15] were 1.18 10^13L/mol.s, 0.67 10^13L/mol.s and 0.94 10^13L/mol.s, respectively. The affinity in [7], expressed as Ki, was 80 µM. This compound displayed an IC50 in [1] of 60 µM.

`COc1ccc(-c2coc3c(O)c(O)ccc3c2=O)cc1` returned an IC50 in experiment [1] of 93 µM. This counts as double-digit micromolar.

Turning to `O=c1c(-c2cc(Br)c(O)c(Br)c2)coc2c(Br)c(O)ccc12`, the Ka in the experiment listed under Sus scrofa [2] is 1.99 10^4L/mol; in the experiment filed under Sus scrofa [9] it was 0.32 10^4L/mol; in the experiment filed under Sus scrofa [16], 3.21 10^4L/mol. The outcome in the experiment filed under Sus scrofa [3], in the experiment filed under Sus scrofa [4], in the experiment listed under Sus scrofa [11], in the experiment listed under Sus scrofa [12], in the experiment filed under Sus scrofa [13] and in the experiment listed under Sus scrofa [14] was Active. Besides, the results for the KSV in the experiment listed under Sus scrofa [5], in the experiment filed under Sus scrofa [10] and in the experiment listed under Sus scrofa [17] were 0.58 10^4L/mol, 1.11 10^4L/mol and 0.96 10^4L/mol, respectively. Moreover, the Kq in the experiment listed under Sus scrofa [6] is 0.36 10^13L/mol.s; in the experiment filed under Sus scrofa [8], 0.7 10^13L/mol.s; in the experiment listed under Sus scrofa [15], 0.6 10^13L/mol.s. For the same compound, the values for the Ki in [7] and in experiment [18] were 90 µM and 1200 µM, respectively. In experiment [1], this compound had an IC50 of 63 µM.

Turning to `COc1ccc(-c2coc3c(Br)c(O)ccc3c2=O)cc1`, the results for the Ka in the experiment listed under Sus scrofa [2], in the experiment listed under Sus scrofa [9] and in the experiment listed under Sus scrofa [16] were 8.47 10^4L/mol, 12.4 10^4L/mol and 1.47 10^4L/mol, respectively. Besides, the result in the experiment filed under Sus scrofa [3], in the experiment filed under Sus scrofa [4], in the experiment listed under Sus scrofa [11], in the experiment filed under Sus scrofa [12], in the experiment listed under Sus scrofa [13] and in the experiment listed under Sus scrofa [14] was Active. Also, the KSV in the experiment listed under Sus scrofa [5] was 4.69 10^4L/mol; in the experiment filed under Sus scrofa [10], 2.29 10^4L/mol; in the experiment listed under Sus scrofa [17], 3.34 10^4L/mol. The Kq in the experiment filed under Sus scrofa [6] is 2.95 10^13L/mol.s; in the experiment filed under Sus scrofa [8], 1.43 10^13L/mol.s; in the experiment listed under Sus scrofa [15], 2.1 10^13L/mol.s. In addition, the values for the Ki in [7] and in experiment [18] were 320 µM and 1900 µM, respectively. This compound also showed an IC50 in [1] of 87 µM.

In experiment [1], `COc1ccc(-c2coc3c(Br)c(O)ccc3c2=O)cc1Br` registered an IC50 of 100 µM.

On to `COc1ccc(-c2coc3cc(O)ccc3c2=O)cc1` [FORMONONETIN], for which the Ka in the experiment listed under Sus scrofa [2] was 0.22 10^4L/mol; in the experiment listed under Sus scrofa [9] it was 0.16 10^4L/mol; in the experiment listed under Sus scrofa [16], 0.27 10^4L/mol. The outcome in the experiment filed under Sus scrofa [3], in the experiment listed under Sus scrofa [4], in the experiment listed under Sus scrofa [11], in the experiment filed under Sus scrofa [12], in the experiment listed under Sus scrofa [13] and in the experiment filed under Sus scrofa [14] was Active. Also, the KSV was 0.72 10^4L/mol in the experiment listed under Sus scrofa [5], 1.06 10^4L/mol in the experiment filed under Sus scrofa [10] and 1.02 10^4L/mol in the experiment listed under Sus scrofa [17]. Moreover, the Kq in the experiment filed under Sus scrofa [6] is 0.45 10^13L/mol.s; in the experiment filed under Sus scrofa [8] it was 0.66 10^13L/mol.s; in the experiment filed under Sus scrofa [15] it was 0.64 10^13L/mol.s. For the same compound, the inhibitory constant (Ki) worked out at 640 µM in experiment [7] and 2900 µM in [18]. Further, the IC50 in [1] came out at 120 µM.

`Cc1cc(O)cc2occ(-c3ccc(O)c(O)c3)c(=O)c12`: in experiment [1], it took 92 µM to reach half-maximal inhibition (IC50). In other words, the double-digit micromolar range.

In turn, `O=c1c(-c2ccc(O)c(O)c2)coc2cc(O)ccc12` yielded a 50% inhibitory concentration (IC50) in experiment [1] of 70 µM.

Regarding `O=c1c(-c2ccc(O)cc2)coc2cc(O)ccc12` [DAIDZEIN], the Ka is 1.2 10^4L/mol in the experiment listed under Sus scrofa [2], 5.3 10^4L/mol in the experiment listed under Sus scrofa [9] and 1.02 10^4L/mol in the experiment listed under Sus scrofa [16]. The result in the experiment filed under Sus scrofa [3], in the experiment listed under Sus scrofa [4], in the experiment listed under Sus scrofa [11], in the experiment listed under Sus scrofa [12], in the experiment filed under Sus scrofa [13] and in the experiment listed under Sus scrofa [14] was Active. Also, the KSV in the experiment filed under Sus scrofa [5] is 8.95 10^4L/mol; in the experiment filed under Sus scrofa [10] it was 4.08 10^4L/mol; in the experiment filed under Sus scrofa [17] it was 4.94 10^4L/mol. Also, the figures for the Kq in the experiment listed under Sus scrofa [6], in the experiment filed under Sus scrofa [8] and in the experiment listed under Sus scrofa [15] were 5.62 10^13L/mol.s, 2.57 10^13L/mol.s and 3.11 10^13L/mol.s, respectively. The Ki in [7] came to 300 µM; in [18], 630 µM. The compound further registered a concentration for half-maximal inhibition (IC50) in [1] of 83 µM.

The compound `COc1ccc2c(=O)c(-c3ccc(OC)c(OC)c3)coc2c1` returned an IC50 in experiment [1] of 360 µM.

Source of the values: ChEMBL document CHEMBL4823247, “Natural Isoflavones and Semisynthetic Derivatives as Pancreatic Lipase Inhibitors” (J Nat Prod, 2021).
